Results published in ChEMBL document CHEMBL1138564, “Microwave-induced synthesis and anti-microbial activities of 7,10,11,12-tetrahydrobenzo[c]acridin-8(9H)-one derivatives” (2009).
Values after ≈ are worked out from the molar mass of the structure shown. Active and inactive are the calls of the source. No cut-off for these calls is given here.

Legend:
Escherichia coli [1] = assay: Antimicrobial activity against Escherichia coli NCIM 2065 at 1000 ug/disk after 24 hrs by disk diffusion method; assay type: functional; details: NCIM 2065, 24 h, read-out: DIZ
Method in brief: (§1)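 Disc diffusion on Mueller–Hinton agar. 100 µl of bacterial suspension at 10⁸ CFU/ml is spread on the plate. Discs carry test compounds at two loadings, dissolved in DMSO; DMSO alone serves as negative control. Ofloxacin disc is the positive reference. Plates are incubated at 37 °C for 24 h, and the inhibition zone diameter is measured.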

Escherichia coli [2] = assay: Antimicrobial activity against Escherichia coli NCIM 2065 at 500 ug/disk after 24 hrs by disk diffusion method; assay type: functional; details: NCIM 2065, 24 h, read-out: DIZ; method in brief: as §1
Bacillus subtilis [3] = assay: Antimicrobial activity against Bacillus subtilis NCIM 2063 at 500 ug/disk after 24 hrs by disk diffusion method; assay type: functional; details: NCIM 2063, 24 h, read-out: DIZ; method in brief: as §1
Bacillus subtilis [4] = assay: Antimicrobial activity against Bacillus subtilis NCIM 2063 at 1000 ug/disk after 24 hrs by disk diffusion method; assay type: functional; details: NCIM 2063, 24 h, read-out: DIZ; method in brief: as §1
Bacillus cereus [5] = assay: Antimicrobial activity against Bacillus cereus NCIM 2155 at 500 ug/disk after 24 hrs by disk diffusion method; assay type: functional; details: NCIM 2155, 24 h, read-out: DIZ; method in brief: as §1
Bacillus cereus [6] = assay: Antimicrobial activity against Bacillus cereus NCIM 2155 at 1000 ug/disk after 24 hrs by disk diffusion method; assay type: functional; details: NCIM 2155, 24 h, read-out: DIZ; method in brief: as §1
Aliivibrio fischeri [7] = assay: Antimicrobial activity against Vibrio fischeri NCIM 2154 at 500 ug/disk after 24 hrs by disk diffusion method; assay type: functional
Method in brief: (§2)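 Disc diffusion. 100 µl of bacterial suspension at 10⁸ CFU/ml was spread on Mueller–Hinton agar. Discs loaded with test compound dissolved in DMSO were placed on the lawn, with a DMSO-only disc as negative control. Plates were incubated at 37 °C for 24 h, and the inhibition zone diameter was measured.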

Aliivibrio fischeri [8] = assay: Antimicrobial activity against Vibrio fischeri NCIM 2154 at 1000 ug/disk after 24 hrs by disk diffusion method; assay type: functional; method in brief: as §2
[9] = tested on: Rhodococcus corynebacterioides; assay: Antimicrobial activity against Corynebacterium rubrum NCIM 2252 at 500 ug/disk after 24 hrs by disk diffusion method; assay type: functional; details: Rhodococcoides corynebacterioides; method in brief: as §1
Salmonella typhimurium [10] = assay: Antimicrobial activity against Salmonella Typhimurium NCIM 2501 at 1000 ug/disk after 24 hrs by disk diffusion method; assay type: functional; details: Salmonella enterica subsp. enterica serovar Typhimurium; method in brief: as §2
Salmonella typhimurium [11] = assay: Antimicrobial activity against Salmonella Typhimurium NCIM 2501 at 500 ug/disk after 24 hrs by disk diffusion method; assay type: functional; details: Salmonella enterica subsp. enterica serovar Typhimurium; method in brief: as §2
[12] = tested on: Rhodococcus corynebacterioides; assay: Antimicrobial activity against Corynebacterium rubrum NCIM 2252 at 1000 ug/disk after 24 hrs by disk diffusion method; assay type: functional; details: Rhodococcoides corynebacterioides; method in brief: as §1
Staphylococcus [13] = assay: Antimicrobial activity against Staphylococcus albus NCIM 2178 at 500 ug/disk after 24 hrs by disk diffusion method; assay type: functional; method in brief: as §2
Staphylococcus [14] = assay: Antimicrobial activity against Staphylococcus albus NCIM 2178 at 1000 ug/disk after 24 hrs by disk diffusion method; assay type: functional; method in brief: as §2
Proteus vulgaris [15] = assay: Antimicrobial activity against Proteus vulgaris NCIM 2027 at 500 ug/disk after 24 hrs by disk diffusion method; assay type: functional; method in brief: as §1
Proteus vulgaris [16] = assay: Antimicrobial activity against Proteus vulgaris NCIM 2027 at 1000 ug/disk after 24 hrs by disk diffusion method; assay type: functional; method in brief: as §1
Aspergillus flavus [17] = assay: Antimicrobial activity against Aspergillus flavus NCIM 902 at 500 ug/disk after 72 hrs by disk diffusion method; assay type: functional; details: NCIM 902, 72 h, read-out: DIZ
Method in brief: (§3)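 Disc diffusion on Sabouraud's dextrose agar. 100 µl of fungal suspension at 10⁶ CFU/ml is spread on the plate. Discs carry test compounds at two loadings in DMSO; DMSO alone is the negative control. Clotrimazole disc is the positive reference. Plates are incubated at 27 °C for 72 h, and the zone of inhibition diameter is measured.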

Aspergillus flavus [18] = assay: Antimicrobial activity against Aspergillus flavus NCIM 902 at 1000 ug/disk after 72 hrs by disk diffusion method; assay type: functional; details: NCIM 902, 72 h, read-out: DIZ; method in brief: as §3
Rhodotorula mucilaginosa [19] = assay: Antimicrobial activity against Rhodotorula rubra NCIM 3174 at 500 ug/disk after 72 hrs by disk diffusion method; assay type: functional; details: NCIM 3174, 72 h, read-out: DIZ
Method in brief: (§4)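 Fungal disc diffusion. 100 µl of suspension at 10⁶ CFU/ml was spread on Sabouraud's dextrose agar. Discs carrying test compound in DMSO were applied, with a DMSO-only disc as negative control. Plates were incubated at 27 °C for 72 h, and the zone of inhibition diameter was measured.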

Rhodotorula mucilaginosa [20] = assay: Antimicrobial activity against Rhodotorula rubra NCIM 3174 at 1000 ug/disk after 72 hrs by disk diffusion method; assay type: functional; details: NCIM 3174, 72 h, read-out: DIZ; method in brief: as §4
Aspergillus fumigatus [21] = assay: Antimicrobial activity against Aspergillus fumigatus NCIM 902 at 500 ug/disk after 72 hrs by disk diffusion method; assay type: functional; method in brief: as §3
Aspergillus fumigatus [22] = assay: Antimicrobial activity against Aspergillus fumigatus NCIM 902 at 1000 ug/disk after 72 hrs by disk diffusion method; assay type: functional; details: NCIM 902, 72 h, read-out: DIZ; method in brief: as §3
Aspergillus parasiticus [23] = assay: Antimicrobial activity against Aspergillus parasiticus NCIM 904 at 500 ug/disk after 72 hrs by disk diffusion method; assay type: functional; details: NCIM 904, 72 h, read-out: DIZ; method in brief: as §3
Aspergillus parasiticus [24] = assay: Antimicrobial activity against Aspergillus parasiticus NCIM 904 at 1000 ug/disk after 72 hrs by disk diffusion method; assay type: functional; details: NCIM 904, 72 h, read-out: DIZ; method in brief: as §3
Penicillium chrysogenum [25] = assay: Antimicrobial activity against Penicillium chrysogenum NCIM 707 at 500 ug/disk after 72 hrs by disk diffusion method; assay type: functional; method in brief: as §3
Penicillium chrysogenum [26] = assay: Antimicrobial activity against Penicillium chrysogenum NCIM 707 at 1000 ug/disk after 72 hrs by disk diffusion method; assay type: functional; method in brief: as §3
Lipomyces lipofer [27] = assay: Antimicrobial activity against Lipomyces lipofer NCIM 3252 at 500 ug/disk after 72 hrs by disk diffusion method; assay type: functional; method in brief: as §3
Lipomyces lipofer [28] = assay: Antimicrobial activity against Lipomyces lipofer NCIM 3252 at 1000 ug/disk after 72 hrs by disk diffusion method; assay type: functional; method in brief: as §3
Klebsiella aerogenes [29] = assay: Antimicrobial activity against Klebsiella aerogenes NCIM 2239 at 1000 ug/disk after 24 hrs by disk diffusion method; assay type: functional; method in brief: as §1
Klebsiella aerogenes [30] = assay: Antimicrobial activity against Klebsiella aerogenes NCIM 2239 at 500 ug/disk after 24 hrs by disk diffusion method; assay type: functional; method in brief: as §1
Pseudomonas aeruginosa [31] = assay: Antimicrobial activity against Pseudomonas aeruginosa NCIM 2200 at 1000 ug/disk after 24 hrs by disk diffusion method; assay type: functional; method in brief: as §1
Pseudomonas aeruginosa [32] = assay: Antimicrobial activity against Pseudomonas aeruginosa NCIM 2200 at 500 ug/disk after 24 hrs by disk diffusion method; assay type: functional; method in brief: as §2
Aspergillus flavus [33] = assay: Antimicrobial activity against Aspergillus flavus NCIM 902 after 72 hrs by serial dilution method; assay type: functional; details: NCIM 535, 72 h, in the assay text read “NCIM 535” for “NCIM 902”
Method in brief: (§5)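 MIC by broth dilution in Sabouraud's dextrose broth, only for fungi sensitive in disc diffusion. Two-fold serial dilutions of compounds are made in 1 ml broth per tube, range 3.9 to 1000. Inoculated tubes are incubated at 27 °C for 72 h.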

Rhodotorula mucilaginosa [34] = assay: Antimicrobial activity against Rhodotorula rubra NCIM 3174 after 72 hrs by serial dilution method; assay type: functional; details: NCIM 3174, 72 h
Method in brief: (§6)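 MIC by broth dilution in Sabouraud's dextrose broth, run only on fungi found sensitive in the disc assay. Twofold serial dilutions were made in 1 ml broth per tube, covering 3.9 to 1000. Inoculated tubes were incubated at 27 °C for 72 h.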

Aspergillus fumigatus [35] = assay: Antimicrobial activity against Aspergillus fumigatus NCIM 902 after 72 hrs by serial dilution method; assay type: functional; details: NCIM 902, 72 h; method in brief: as §5
Aspergillus parasiticus [36] = assay: Antimicrobial activity against Aspergillus parasiticus NCIM 904 after 72 hrs by serial dilution method; assay type: functional; details: NCIM 904, 72 h; method in brief: as §5
Trichoderma viride [37] = assay: Antimicrobial activity against Trichoderma viride NCIM 1195 after 72 hrs by serial dilution method; assay type: functional; details: NCIM 1195, 72 h; method in brief: as §6
Trichoderma viride [38] = assay: Antimicrobial activity against Trichoderma viride NCIM 1195 at 500 ug/disk after 72 hrs by disk diffusion method; assay type: functional; details: NCIM 1195, 72 h, read-out: DIZ; method in brief: as §4
Trichoderma viride [39] = assay: Antimicrobial activity against Trichoderma viride NCIM 1195 at 1000 ug/disk after 72 hrs by disk diffusion method; assay type: functional; details: NCIM 1195, 72 h, read-out: DIZ; method in brief: as §4
Escherichia coli [40] = assay: Antimicrobial activity against Escherichia coli NCIM 2065 after 24 hrs by serial dilution method; assay type: functional; details: NCIM 2065, 24 h
Method in brief: (§7)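 Broth dilution MIC in nutrient broth, run only for organisms found sensitive in disc diffusion. Compounds are two-fold serially diluted in 1 ml sterile broth per tube, spanning 3.9 to 1000. Inoculated tubes are incubated at 37 °C for 24 h.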

Bacillus subtilis [41] = assay: Antimicrobial activity against Bacillus subtilis NCIM 2063 after 24 hrs by serial dilution method; assay type: functional; details: NCIM 2063, 24 h; method in brief: as §7
Bacillus cereus [42] = assay: Antimicrobial activity against Bacillus cereus NCIM 2155 after 24 hrs by serial dilution method; assay type: functional; details: NCIM 2155, 24 h; method in brief: as §7
Aspergillus niger [43] = assay: Antimicrobial activity against Aspergillus niger NCIM 1196 at 500 ug/disk after 72 hrs by disk diffusion method
Aspergillus niger [44] = assay: Antimicrobial activity against Aspergillus niger NCIM 1196 at 1000 ug/disk after 72 hrs by disk diffusion method

- MIC (Aspergillus flavus [33]): 62.5 µg/mL (≈ 192 µM)
- MIC (Rhodotorula mucilaginosa [34]): 31.2 µg/mL (≈ 95.9 µM)
- MIC (Aspergillus fumigatus [35]): 62.5 µg/mL (≈ 192 µM)
- MIC (Aspergillus parasiticus [36]): 62.5 µg/mL (≈ 192 µM)
- MIC (Trichoderma viride [37]): 31.2 µg/mL (≈ 95.9 µM)
- MIC (Escherichia coli [40]): 125 µg/mL (≈ 384 µM)
- MIC (Bacillus subtilis [41]): 62.5 µg/mL (≈ 192 µM)
- MIC (Bacillus cereus [42]): 125 µg/mL (≈ 384 µM)
SMILES: O=C1CCCC2=C1C(c1ccccc1)c1ccc3ccccc3c1N2 (centres undefined)
- zone of inhibition at 1000 µg/disc (Escherichia coli [1]): 9 mm
- zone of inhibition at 500 µg/disc (Escherichia coli [2]): 8 mm
- zone of inhibition at 500 µg/disc (Bacillus subtilis [3]): 8 mm
- zone of inhibition at 1000 µg/disc (Bacillus subtilis [4]): 10 mm
- zone of inhibition at 500 µg/disc (Bacillus cereus [5]): 8 mm
- zone of inhibition at 1000 µg/disc (Bacillus cereus [6]): 9 mm
- diameter of the inhibition zone (DIZ) (Aliivibrio fischeri [7]): inactive
- diameter of the inhibition zone (DIZ) (Aliivibrio fischeri [8]): inactive
- diameter of the inhibition zone (DIZ) [9]: inactive
- diameter of the inhibition zone (DIZ) (Salmonella typhimurium [10]): inactive
- diameter of the inhibition zone (DIZ) (Salmonella typhimurium [11]): inactive
- diameter of the inhibition zone (DIZ) [12]: inactive
- diameter of the inhibition zone (DIZ) (Staphylococcus [13]): inactive
- diameter of the inhibition zone (DIZ) (Staphylococcus [14]): inactive
- diameter of the inhibition zone (DIZ) (Proteus vulgaris [15]): inactive
- diameter of the inhibition zone (DIZ) (Proteus vulgaris [16]): inactive
- zone of inhibition at 500 µg/disc (Aspergillus flavus [17]): 9 mm
- zone of inhibition at 1000 µg/disc (Aspergillus flavus [18]): 10 mm
- zone of inhibition at 500 µg/disc (Rhodotorula mucilaginosa [19]): 8 mm
- zone of inhibition at 1000 µg/disc (Rhodotorula mucilaginosa [20]): 12 mm
- diameter of the inhibition zone (DIZ) (Aspergillus fumigatus [21]): inactive
- zone of inhibition at 1000 µg/disc (Aspergillus fumigatus [22]): 11 mm
- zone of inhibition at 500 µg/disc (Aspergillus parasiticus [23]): 7 mm
- zone of inhibition at 1000 µg/disc (Aspergillus parasiticus [24]): 9 mm
- diameter of the inhibition zone (DIZ) (Penicillium chrysogenum [25]): inactive
- diameter of the inhibition zone (DIZ) (Penicillium chrysogenum [26]): inactive
- diameter of the inhibition zone (DIZ) (Lipomyces lipofer [27]): inactive
- diameter of the inhibition zone (DIZ) (Lipomyces lipofer [28]): inactive
- diameter of the inhibition zone (DIZ) (Klebsiella aerogenes [29]): inactive
- diameter of the inhibition zone (DIZ) (Klebsiella aerogenes [30]): inactive
- diameter of the inhibition zone (DIZ) (Pseudomonas aeruginosa [31]): inactive
- diameter of the inhibition zone (DIZ) (Pseudomonas aeruginosa [32]): inactive
- zone of inhibition at 500 µg/disc (Trichoderma viride [38]): 11 mm
- zone of inhibition at 1000 µg/disc (Trichoderma viride [39]): 12 mm
- diameter of the inhibition zone (DIZ) (Aspergillus niger [43]): inactive
- diameter of the inhibition zone (DIZ) (Aspergillus niger [44]): inactive
